In ChEMBL document CHEMBL1127344, “Tridentate ligands containing the SNS donor atom set as a novel backbone for the development of technetium brain-imaging agents” (J Med Chem, 1994):

How the values were obtained:
Mus musculus [1] = species on record: Mus musculus; experiment: Tested for biodistribution of compound at 10 min in mice blood; format: ADME, organism-based; details: in vivo
In short: (§1)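 Male Swiss albino mice, at least five per group, received 0.1 mL (2-3 μCi) of HPLC-purified 99mTc complex reconstituted in 50% methanol by tail vein. They were killed by cardiectomy under light ether anesthesia at set times (1-60 min pi). Organs were weighed and γ-counted against a 1% injected-dose standard to give % dose/organ. Blood and muscle were taken as 7% and 43% of body weight.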

Mus musculus [2] = species on record: Mus musculus; experiment: Tested for biodistribution of compound at 60 min in mice urine; format: ADME, organism-based; details: in vivo, 1 h
In short: (§2)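 Male Swiss albino mice, at least five per group, received HPLC-purified 99mTc complex by tail vein. The complex was reconstituted in 50% methanol (0.1 mL, 2-3 μCi). Mice were killed by cardiectomy under light ether at 1-60 min pi. Organs were weighed and γ-counted against a 1% injected-dose standard to give % dose/organ. Blood and muscle were taken as 7% and 43% of body weight.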

Mus musculus [3] = species on record: Mus musculus; experiment: Tested for biodistribution of compound at 60 min in mice intestine; format: ADME, organism-based; details: in vivo, 1 h; in short: as §2
Mus musculus [4] = species on record: Mus musculus; experiment: Tested for biodistribution of compound at 30 min in mice kidney; format: ADME, organism-based; details: in vivo, 0.5 h; in short: as §1
Mus musculus [5] = species on record: Mus musculus; experiment: Tested for biodistribution of compound at 30 min in mice intestine; format: ADME, organism-based; details: in vivo, 0.5 h; in short: as §1
Mus musculus [6] = species on record: Mus musculus; experiment: Tested for biodistribution of compound at 10 min in mice urine; format: ADME, organism-based; details: in vivo; in short: as §1
Mus musculus [7] = species on record: Mus musculus; experiment: Tested for biodistribution of compound at 10 min in mice heart; format: ADME, organism-based; details: in vivo; in short: as §1
Mus musculus [8] = species on record: Mus musculus; experiment: Tested for biodistribution of compound at 10 min in mice stomach; format: ADME, organism-based; details: in vivo; in short: as §1
Mus musculus [9] = species on record: Mus musculus; experiment: Tested for biodistribution of compound at 5 min in mice kidney; format: ADME, organism-based; details: in vivo; in short: as §2
Mus musculus [10] = species on record: Mus musculus; experiment: Tested for biodistribution of compound at 10 min in mice lungs; format: ADME, organism-based, Lung; details: in vivo; in short: as §1
Mus musculus [11] = species on record: Mus musculus; experiment: Tested for biodistribution of compound at 10 min in mice kidney; format: ADME, organism-based; details: in vivo; in short: as §1
Mus musculus [12] = species on record: Mus musculus; experiment: Tested for biodistribution of compound at 10 min in mice muscle; format: ADME, organism-based, Muscle tissue; details: in vivo; in short: as §1
Mus musculus [13] = species on record: Mus musculus; experiment: Tested for biodistribution of compound at 1 min in mice spleen; format: ADME, organism-based; details: in vivo; in short: as §1
Mus musculus [14] = species on record: Mus musculus; experiment: Tested for biodistribution of compound at 10 min in mice spleen; format: ADME, organism-based; details: in vivo; in short: as §1
Mus musculus [15] = species on record: Mus musculus; experiment: Tested for biodistribution of compound at 30 min in mice spleen; format: ADME, organism-based; details: in vivo, 0.5 h; in short: as §1
Mus musculus [16] = species on record: Mus musculus; experiment: Tested for biodistribution of compound at 5 min in mice spleen; format: ADME, organism-based; details: in vivo; in short: as §2
Mus musculus [17] = species on record: Mus musculus; experiment: Tested for biodistribution of compound at 30 min in mice urine; format: ADME, organism-based; details: in vivo, 0.5 h; in short: as §1
Mus musculus [18] = species on record: Mus musculus; experiment: Tested for biodistribution of compound at 5 min in mice brain; format: ADME, organism-based; details: in vivo; in short: as §2
Mus musculus [19] = species on record: Mus musculus; experiment: Tested for biodistribution of compound at 60 min in mice kidney; format: ADME, organism-based; details: in vivo, 1 h; in short: as §2
Mus musculus [20] = species on record: Mus musculus; experiment: Tested for biodistribution of compound at 10 min in mice brain; format: ADME, organism-based; details: in vivo; in short: as §1
Mus musculus [21] = species on record: Mus musculus; experiment: Tested for biodistribution of compound at 30 min in mice muscle; format: ADME, organism-based, Muscle tissue; details: in vivo, 0.5 h; in short: as §1
Mus musculus [22] = species on record: Mus musculus; experiment: Tested for biodistribution of compound at 30 min in mice stomach; format: ADME, organism-based; details: in vivo, 0.5 h; in short: as §1
Mus musculus [23] = species on record: Mus musculus; experiment: Tested for biodistribution of compound at 5 min in mice iver; format: ADME, organism-based, Liver; details: in vivo; in short: as §2
Mus musculus [24] = species on record: Mus musculus; experiment: Tested for biodistribution of compound at 30 min in mice heart; format: ADME, organism-based; details: in vivo, 0.5 h; in short: as §1
Mus musculus [25] = species on record: Mus musculus; experiment: Tested for biodistribution of compound at 1 min in mice heart; format: ADME, organism-based; details: in vivo; in short: as §1
Mus musculus [26] = species on record: Mus musculus; experiment: Tested for biodistribution of compound at 1 min in mice muscle; format: ADME, organism-based, Muscle tissue; details: in vivo; in short: as §1
Mus musculus [27] = species on record: Mus musculus; experiment: Tested for biodistribution of compound at 30 min in mice iver; format: ADME, organism-based, Liver; details: in vivo, 0.5 h; in short: as §1
Mus musculus [28] = species on record: Mus musculus; experiment: Tested for biodistribution of compound at 5 min in mice muscle; format: ADME, organism-based, Muscle tissue; details: in vivo; in short: as §2
Mus musculus [29] = species on record: Mus musculus; experiment: Tested for biodistribution of compound at 10 min in mice iver; format: ADME, organism-based, Liver; details: in vivo; in short: as §1
Mus musculus [30] = species on record: Mus musculus; experiment: Tested for biodistribution of compound at 60 min in mice lungs; format: ADME, organism-based, Lung; details: in vivo, 1 h; in short: as §2
Mus musculus [31] = species on record: Mus musculus; experiment: Tested for biodistribution of compound at 60 min in mice spleen; format: ADME, organism-based; details: in vivo, 1 h; in short: as §2
Mus musculus [32] = species on record: Mus musculus; experiment: Tested for biodistribution of compound at 5 min in mice stomach; format: ADME, organism-based; details: in vivo; in short: as §2
Mus musculus [33] = species on record: Mus musculus; experiment: Tested for biodistribution of compound at 60 min in mice iver; format: ADME, organism-based, Liver; details: in vivo, 1 h; in short: as §2
Mus musculus [34] = species on record: Mus musculus; experiment: Tested for biodistribution of compound at 5 min in mice heart; format: ADME, organism-based; details: in vivo; in short: as §2
Mus musculus [35] = species on record: Mus musculus; experiment: Tested for biodistribution of compound at 1 min in mice liver; format: ADME, organism-based; details: in vivo; in short: as §1
Mus musculus [36] = species on record: Mus musculus; experiment: Tested for biodistribution of compound at 1 min in mice brain; format: ADME, organism-based; details: in vivo; in short: as §1
Mus musculus [37] = species on record: Mus musculus; experiment: Tested for biodistribution of compound at 1 min in mice blood; format: ADME, organism-based; details: in vivo; in short: as §1
Mus musculus [38] = species on record: Mus musculus; experiment: Tested for biodistribution of compound at 30 min in mice brain; format: ADME, organism-based; details: in vivo, 0.5 h; in short: as §1
Mus musculus [39] = species on record: Mus musculus; experiment: Tested for biodistribution of compound at 1 min in mice lungs; format: ADME, organism-based, Lung; details: in vivo; in short: as §1
Mus musculus [40] = species on record: Mus musculus; experiment: Tested for biodistribution of compound at 5 min in mice blood; format: ADME, organism-based; details: in vivo; in short: as §2
Mus musculus [41] = species on record: Mus musculus; experiment: Tested for biodistribution of compound at 1 min in mice kidney; format: ADME, organism-based; details: in vivo; in short: as §1
Mus musculus [42] = species on record: Mus musculus; experiment: Tested for biodistribution of compound at 10 min in mice intestine; format: ADME, organism-based; details: in vivo; in short: as §1
Mus musculus [43] = species on record: Mus musculus; experiment: Tested for biodistribution of compound at 30 min in mice lungs; format: ADME, organism-based, Lung; details: in vivo, 0.5 h; in short: as §1
Mus musculus [44] = species on record: Mus musculus; experiment: Tested for biodistribution of compound at 1 min in mice stomach; format: ADME, organism-based; details: in vivo; in short: as §1
Mus musculus [45] = species on record: Mus musculus; experiment: Tested for biodistribution of compound at 60 min in mice heart; format: ADME, organism-based; details: in vivo, 1 h; in short: as §2
Mus musculus [46] = species on record: Mus musculus; experiment: Tested for biodistribution of compound at 60 min in mice brain; format: ADME, organism-based; details: in vivo, 1 h; in short: as §2
Mus musculus [47] = species on record: Mus musculus; experiment: Tested for biodistribution of compound at 60 min in mice muscle; format: ADME, organism-based, Muscle tissue; details: in vivo, 1 h; in short: as §2
Mus musculus [48] = species on record: Mus musculus; experiment: Tested for biodistribution of compound at 5 min in mice intestine; format: ADME, organism-based; details: in vivo; in short: as §2
Mus musculus [49] = species on record: Mus musculus; experiment: Tested for biodistribution of compound at 60 min in mice stomach; format: ADME, organism-based; details: in vivo, 1 h; in short: as §2
Mus musculus [50] = species on record: Mus musculus; experiment: Tested for biodistribution of compound at 30 min in mice blood; format: ADME, organism-based; details: in vivo, 0.5 h; in short: as §1
Mus musculus [51] = species on record: Mus musculus; experiment: Tested for biodistribution of compound at 5 min in mice lungs; format: ADME, organism-based, Lung; details: in vivo; in short: as §2
Mus musculus [52] = species on record: Mus musculus; experiment: Tested for biodistribution of compound at 1 min in mice intestine; format: ADME, organism-based; details: in vivo; in short: as §1
Mus musculus [53] = species on record: Mus musculus; experiment: Tested for biodistribution of compound at 60 min in mice blood; format: ADME, organism-based; details: in vivo, 1 h; in short: as §2

## [4-methoxythio)phenolato][N,N-bis(2-mercaptoethyl)-2-(ethylthio)ethylamine] oxotechnetium
Mus musculus [1]
  Dose/organ: 1.24%
Mus musculus [2]
  Dose/organ: 1.79%
Mus musculus [3]
  Dose/organ: 44.3%
Mus musculus [4]
  Dose/organ: 1.04%
Mus musculus [5]
  Dose/organ: 43.12%
Mus musculus [6]
  Dose/organ: 0.27%
Mus musculus [7]
  Dose/organ: 0.31%
Mus musculus [8]
  Dose/organ: 1.02%
Mus musculus [9]
  Dose/organ: 2.45%
Mus musculus [10]
  Dose/organ: 1.05%
Mus musculus [11]
  Dose/organ: 1.76%
Mus musculus [12]
  Dose/organ: 20.29%
Mus musculus [13]
  Dose/organ: 0.06%
Mus musculus [14]
  Dose/organ: 0.16%
Mus musculus [15]
  Dose/organ: 0.06%
Mus musculus [16]
  Dose/organ: 0.21%
Mus musculus [17]
  Dose/organ: 0.77%
Mus musculus [18]
  Dose/organ: 2.43%
Mus musculus [19]
  Dose/organ: 0.54%
Mus musculus [20]
  Dose/organ: 1.57%
Mus musculus [21]
  Dose/organ: 10.41%
Mus musculus [22]
  Dose/organ: 0.37%
Mus musculus [23]
  Dose/organ: 16.97%
Mus musculus [24]
  Dose/organ: 0.11%
Mus musculus [25]
  Dose/organ: 4.02%
Mus musculus [26]
  Dose/organ: 34.39%
Mus musculus [27]
  Dose/organ: 24.36%
Mus musculus [28]
  Dose/organ: 25.57%
Mus musculus [29]
  Dose/organ: 24.79%
Mus musculus [30]
  Dose/organ: 0.26%
Mus musculus [31]
  Dose/organ: 0.03%
Mus musculus [32]
  Dose/organ: 0.73%
Mus musculus [33]
  Dose/organ: 18.03%
Mus musculus [34]
  Dose/organ: 0.59%
Mus musculus [35]
  Dose/organ: 3.58%
Mus musculus [36]
  Dose/organ: 3.68%
Mus musculus [37]
  Dose/organ: 5.77%
Mus musculus [38]
  Dose/organ: 0.39%
Mus musculus [39]
  Dose/organ: 5.25%
Mus musculus [40]
  Dose/organ: 1.66%
Mus musculus [41]
  Dose/organ: 2.3%
Mus musculus [42]
  Dose/organ: 15.44%
Mus musculus [43]
  Dose/organ: 0.52%
Mus musculus [44]
  Dose/organ: 0.35%
Mus musculus [45]
  Dose/organ: 0.05%
Mus musculus [46]
  Dose/organ: 0.15%
Mus musculus [47]
  Dose/organ: 5.27%
Mus musculus [48]
  Dose/organ: 9.31%
Mus musculus [49]
  Dose/organ: 1.1%
Mus musculus [50]
  Dose/organ: 0.8%
Mus musculus [51]
  Dose/organ: 1.52%
Mus musculus [52]
  Dose/organ: 4.14%
Mus musculus [53]
  Dose/organ: 0.79%
